Measurements reported in article PMC6594083 (Diabetes, Obesity & Metabolism, 2019).
Where “and” joins values, the source holds several entries; their conditions need not be identical. Equal values may be shown once. Read-outs that look alike come from different tables or passages of the source.

Tests used:
Format in all cases: in vivo, human (Japanese patients)
[1] = Pharmacokinetics of ipragliflozin; conditions: human, plasma, oral, AUC24h, day 14, mean ± SD
In short: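 Patients were hospitalized days −2 to 3 and days 13 to 15. […] The analysis set was patients dosed with at least one drug-concentration sample.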

[2] = system: Japanese patients with type 1 diabetes mellitus; conditions: Day 15; for Glycoalbumin, AMD (95% CI): adjusted mean difference to placebo; for Body weight, mean change from baseline / Glycoalbumin, mean change from baseline: mean ± SD
In short: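 Glycoalbumin and body weight were taken as change from baseline to day 15. Differences from placebo came from an analysis of covariance with baseline as covariate, with 95% CI. Analysed in patients with day-14 pharmacodynamic data.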

[3] = system: Japanese patients with type 1 diabetes mellitus; assay: Concomitant insulin daily dose; conditions: day 14
In short: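 Japanese type 1 diabetes patients on insulin; randomized, double-blind, placebo-controlled. Insulin was adjusted by usual clinical practice on physician instruction, with a cut considered if self-monitored glucose fell below 80 mg/dL. Basal, bolus and total daily units recorded; change from baseline to day 14.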

[4] = system: Japanese patients with type 1 diabetes mellitus; assay: Safety: treatment-emergent adverse events incl. hypoglycaemia
In short: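 Self-monitored blood glucose was checked four times daily, before each meal and at bedtime. A value ≤70 mg/dL (≤3.89 mmol/L) was recorded as a hypoglycaemia adverse event. Adverse events were coded by MedDRA version 18.0 in all dosed patients.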

[5] = system: Japanese patients with type 1 diabetes mellitus; assay: Safety: serum ketone levels; conditions: for Blood ketone body in patient with AE blood ketone body increased: person; for Mean (SD) change in total serum ketones: baseline until end of treatment
In short: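 Total serum ketones, acetoacetic acid and 3-hydroxybutyric acid were measured at screening, predose on treatment days 1 (baseline), 2, 3, 14 and 15, and in the post-treatment period. Ketone increases were reported as adverse events.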

Question: Which results are given for `OC[C@H]1O[C@@H](c2ccc(F)c(Cc3cc4ccccc4s3)c2)[C@H](O)[C@@H](O)[C@@H]1O` [ipragliflozin]?
Answer: AUC(0-t) ([1]; 25 mg/day, 25 mg/day): 2510 ± 495 ng·h/mL; AUC(0-t) ([1]; 50 mg/day, 50 mg/day): 5790 ± 1130 ng·h/mL; Glycoalbumin, AMD (95% CI) ([2]; 25 mg/day): −2.17% and −2.17 (−3.84, −0.51) %; Body weight, mean change from baseline ([2]; 25 mg/day): -0.83 ± 0.48 kg; Glycoalbumin, mean change from baseline ([2]; 25 mg/day): −2.67 ± 2.30%; Glycoalbumin, AMD (95% CI) ([2]; 50 mg/day): −2.03% and −2.03 (−3.58, −0.48) %; Body weight, mean change from baseline ([2]; 50 mg/day): -1.18 ± 1.06 kg; Glycoalbumin, mean change from baseline ([2]; 50 mg/day): −2.53 ± 1.52%; Body weight, mean change from baseline ([2]; 100 mg/day): -0.94 ± 0.89 kg; Glycoalbumin, mean change from baseline ([2]; 100 mg/day): −2.95 ± 2.24%; Total daily insulin dose, % change from baseline (SD) ([3]; 25 mg/day): −14.77 ± 14.04%; Total daily insulin dose, % change from baseline (SD) ([3]; 50 mg/day): −18.40 ± 12.49%; Total daily insulin dose, % change from baseline (SD) ([3]; 100 mg/day): −19.25 ± 16.77%; Hypoglycaemia, Asymptomatic ([4]; 25 mg/day (n = 10)): 10 (100.0) patients (%); Hypoglycaemia, Asymptomatic, number of events ([4]; 25 mg/day (n = 10)): 44 events; Hypoglycaemia, Documented symptomatic ([4]; 25 mg/day (n = 10)): 8 (80.0) patients (%); Hypoglycaemia, Documented symptomatic, number of events ([4]; 25 mg/day (n = 10)): 58 events; Hypoglycaemia, Drug‐related ([4]; 25 mg/day (n = 10)): 10 (100.0) patients (%); Hypoglycaemia, Drug‐related, number of events ([4]; 25 mg/day (n = 10)): 83 events; Hypoglycaemia, Major ([4]; 25 mg/day (n = 10)): 0 patients (%); Hypoglycaemia, Mild, number of events ([4]; 25 mg/day (n = 10)): 102 events; Hypoglycaemia, Moderate ([4]; 25 mg/day (n = 10)): 1 (10.0) patients (%); Hypoglycaemia, Moderate, number of events ([4]; 25 mg/day (n = 10)): 1 events; Hypoglycaemia, Probable symptomatic ([4]; 25 mg/day (n = 10)): 0 patients (%); Hypoglycaemia, Relative ([4]; 25 mg/day (n = 10)): 1 (10.0) patients (%); Hypoglycaemia, Relative, number of events ([4]; 25 mg/day (n = 10)): 1 events; Hypoglycaemia, Serious ([4]; 25 mg/day (n = 10)): 0 patients (%); Hypoglycaemia, Severe ([4]; 25 mg/day (n = 10)): 0 patients (%); TEAE Beta 2 microglobulin increased ([4]; 25 mg/day (n = 10)): 1 (10.0) patients (%); TEAE Blood bilirubin increased ([4]; 25 mg/day (n = 10)): 1 (10.0) patients (%); TEAE Blood ketone body increased ([4]; 25 mg/day (n = 10)): 1 (10.0) patients (%); TEAE Constipation ([4]; 25 mg/day (n = 10)): 0 patients (%); TEAE Decreased appetite ([4]; 25 mg/day (n = 10)): 0 patients (%); TEAE Gastroenteritis ([4]; 25 mg/day (n = 10)): 1 (10.0) patients (%); TEAE Headache ([4]; 25 mg/day (n = 10)): 0 patients (%); TEAE Hemorrhoidal hemorrhage ([4]; 25 mg/day (n = 10)): 0 patients (%); TEAE Hyperglycaemia ([4]; 25 mg/day (n = 10)): 0 patients (%); TEAE Hypoglycaemia ([4]; 25 mg/day (n = 10)): 10 (100.0) patients (%); TEAE Hypoglycaemia, number of events ([4]; 25 mg/day (n = 10)): 103 events; TEAE Nasopharyngitis ([4]; 25 mg/day (n = 10)): 1 (10.0) patients (%); TEAE Overall ([4]; 25 mg/day (n = 10)): 10 (100.0) patients (%); TEAE Papule ([4]; 25 mg/day (n = 10)): 0 patients (%); TEAE Pollakiuria ([4]; 25 mg/day (n = 10)): 0 patients (%); TEAE Pyrexia ([4]; 25 mg/day (n = 10)): 0 patients (%); TEAE Upper respiratory tract infection ([4]; 25 mg/day (n = 10)): 0 patients (%); TEAE Urine ketone body present ([4]; 25 mg/day (n = 10)): 0 patients (%); TEAE Vomiting ([4]; 25 mg/day (n = 10)): 0 patients (%); Hypoglycaemia, Asymptomatic ([4]; 50 mg/day (n = 12)): 9 (75.0) patients (%); Hypoglycaemia, Asymptomatic, number of events ([4]; 50 mg/day (n = 12)): 34 events; Hypoglycaemia, Documented symptomatic ([4]; 50 mg/day (n = 12)): 11 (91.7) patients (%); Hypoglycaemia, Documented symptomatic, number of events ([4]; 50 mg/day (n = 12)): 96 events; Hypoglycaemia, Drug‐related ([4]; 50 mg/day (n = 12)): 12 (100.0) patients (%); Hypoglycaemia, Drug‐related, number of events ([4]; 50 mg/day (n = 12)): 122 events; Hypoglycaemia, Major ([4]; 50 mg/day (n = 12)): 0 patients (%); Hypoglycaemia, Mild, number of events ([4]; 50 mg/day (n = 12)): 141 events; Hypoglycaemia, Moderate ([4]; 50 mg/day (n = 12)): 1 (8.3) patients (%); Hypoglycaemia, Moderate, number of events ([4]; 50 mg/day (n = 12)): 3 events; Hypoglycaemia, Probable symptomatic ([4]; 50 mg/day (n = 12)): 3 (25.0) patients (%); Hypoglycaemia, Probable symptomatic, number of events ([4]; 50 mg/day (n = 12)): 3 events; Hypoglycaemia, Relative ([4]; 50 mg/day (n = 12)): 4 (33.3) patients (%); Hypoglycaemia, Relative, number of events ([4]; 50 mg/day (n = 12)): 11 events; Hypoglycaemia, Serious ([4]; 50 mg/day (n = 12)): 0 patients (%); Hypoglycaemia, Severe ([4]; 50 mg/day (n = 12)): 0 patients (%); TEAE Beta 2 microglobulin increased ([4]; 50 mg/day (n = 12)): 0 patients (%); TEAE Blood bilirubin increased ([4]; 50 mg/day (n = 12)): 0 patients (%); TEAE Blood ketone body increased ([4]; 50 mg/day (n = 12)): 1 (8.3) patients (%); TEAE Constipation ([4]; 50 mg/day (n = 12)): 1 (8.3) patients (%); TEAE Decreased appetite ([4]; 50 mg/day (n = 12)): 1 (8.3) patients (%); TEAE Gastroenteritis ([4]; 50 mg/day (n = 12)): 0 patients (%); TEAE Headache ([4]; 50 mg/day (n = 12)): 0 patients (%); TEAE Hemorrhoidal hemorrhage ([4]; 50 mg/day (n = 12)): 0 patients (%); TEAE Hyperglycaemia ([4]; 50 mg/day (n = 12)): 1 (8.3) patients (%); TEAE Hypoglycaemia ([4]; 50 mg/day (n = 12)): 12 (100.0) patients (%); TEAE Hypoglycaemia, number of events ([4]; 50 mg/day (n = 12)): 144 events; TEAE Nasopharyngitis ([4]; 50 mg/day (n = 12)): 1 (8.3) patients (%); TEAE Overall ([4]; 50 mg/day (n = 12)): 12 (100.0) patients (%); TEAE Papule ([4]; 50 mg/day (n = 12)): 1 (8.3) patients (%); TEAE Pollakiuria ([4]; 50 mg/day (n = 12)): 1 (8.3) patients (%); TEAE Pyrexia ([4]; 50 mg/day (n = 12)): 1 (8.3) patients (%); TEAE Upper respiratory tract infection ([4]; 50 mg/day (n = 12)): 0 patients (%); TEAE Urine ketone body present ([4]; 50 mg/day (n = 12)): 1 (8.3) patients (%); TEAE Vomiting ([4]; 50 mg/day (n = 12)): 1 (8.3) patients (%); Hypoglycaemia, Asymptomatic ([4]; 100 mg/day (n = 10)): 9 (90.0) patients (%); Hypoglycaemia, Asymptomatic, number of events ([4]; 100 mg/day (n = 10)): 60 events; Hypoglycaemia, Documented symptomatic ([4]; 100 mg/day (n = 10)): 7 (70.0) patients (%); Hypoglycaemia, Documented symptomatic, number of events ([4]; 100 mg/day (n = 10)): 25 events; Hypoglycaemia, Drug‐related ([4]; 100 mg/day (n = 10)): 9 (90.0) patients (%); Hypoglycaemia, Drug‐related, number of events ([4]; 100 mg/day (n = 10)): 77 events; Hypoglycaemia, Major ([4]; 100 mg/day (n = 10)): 0 patients (%); Hypoglycaemia, Mild, number of events ([4]; 100 mg/day (n = 10)): 85 events; Hypoglycaemia, Moderate ([4]; 100 mg/day (n = 10)): 0 patients (%); Hypoglycaemia, Probable symptomatic ([4]; 100 mg/day (n = 10)): 0 patients (%); Hypoglycaemia, Relative ([4]; 100 mg/day (n = 10)): 0 patients (%); Hypoglycaemia, Serious ([4]; 100 mg/day (n = 10)): 0 patients (%); Hypoglycaemia, Severe ([4]; 100 mg/day (n = 10)): 0 patients (%); TEAE Beta 2 microglobulin increased ([4]; 100 mg/day (n = 10)): 0 patients (%); TEAE Blood bilirubin increased ([4]; 100 mg/day (n = 10)): 0 patients (%); TEAE Blood ketone body increased ([4]; 100 mg/day (n = 10)): 2 (20.0) patients (%); TEAE Constipation ([4]; 100 mg/day (n = 10)): 0 patients (%); TEAE Decreased appetite ([4]; 100 mg/day (n = 10)): 0 patients (%); TEAE Gastroenteritis ([4]; 100 mg/day (n = 10)): 0 patients (%); TEAE Headache ([4]; 100 mg/day (n = 10)): 0 patients (%); TEAE Hemorrhoidal hemorrhage ([4]; 100 mg/day (n = 10)): 0 patients (%); TEAE Hyperglycaemia ([4]; 100 mg/day (n = 10)): 0 patients (%); TEAE Hypoglycaemia ([4]; 100 mg/day (n = 10)): 9 (90.0) patients (%); TEAE Hypoglycaemia, number of events ([4]; 100 mg/day (n = 10)): 85 events; TEAE Nasopharyngitis ([4]; 100 mg/day (n = 10)): 0 patients (%); TEAE Overall ([4]; 100 mg/day (n = 10)): 9 (90.0) patients (%); TEAE Papule ([4]; 100 mg/day (n = 10)): 0 patients (%); TEAE Pollakiuria ([4]; 100 mg/day (n = 10)): 0 patients (%); TEAE Pyrexia ([4]; 100 mg/day (n = 10)): 0 patients (%); TEAE Upper respiratory tract infection ([4]; 100 mg/day (n = 10)): 1 (10.0) patients (%); TEAE Urine ketone body present ([4]; 100 mg/day (n = 10)): 1 (10.0) patients (%); TEAE Vomiting ([4]; 100 mg/day (n = 10)): 0 patients (%); Deaths, serious TEAEs, TEAEs leading to discontinuation ([4]; 25, 50, 100 mg/day for 14 days): no deaths, other serious TEAEs, or TEAEs leading to discontinuation; Ketoacidosis ([4]; 25, 50, 100 mg/day for 14 days): no ketoacidosis was observed; Blood ketone body in patient with AE blood ketone body increased ([5]; 25 mg group, day 15, 24 hours postdose): 991 µmol/L; Mean (SD) change in total serum ketones ([5]; 25 mg/day): 173.38 (267.48) μmol/L; Blood ketone body in patient with AE blood ketone body increased ([5]; 50 mg group, day 15, 24 hours postdose): 968 µmol/L; Mean (SD) change in total serum ketones ([5]; 50 mg/day): 357.07 (294.41) μmol/L; Blood ketone body in patient with AE blood ketone body increased ([5]; 100 mg group, day 2, predose): 1200 µmol/L; Blood ketone body in patient with AE blood ketone body increased ([5]; 100 mg group, day 15, 24 hours postdose): 1770 µmol/L; Mean (SD) change in total serum ketones ([5]; 100 mg/day): 233.18 (387.35) μmol/L
